Source: ChEMBL document CHEMBL1142492 (J Med Chem, 2008)

What was measured:
[1] = biological target: Phosphatidylinositol 5-phosphate 4-kinase type-2 beta (Homo sapiens) (UniProt P78356); assay: Inhibition of PIP5K2B at 3 uM
[2] = biological target: Serine/threonine-protein kinase SIK1 (Homo sapiens) (UniProt P57059); assay: Inhibition of SNF1LK at 3 uM
[3] = biological target: Tyrosine-protein kinase receptor Tie-1 (Homo sapiens) (UniProt P35590); assay: Inhibition of TIE1 at 3 uM
[4] = biological target: Angiopoietin-1 receptor (Homo sapiens) (UniProt Q02763); assay: Inhibition of TIE2 at 3 uM
[5] = test system: Epidermal growth factor receptor (Homo sapiens), P00533 [L861Q]; assay: Inhibition of EGFR L861Q mutant at 3 uM; format: protein assay
Outline: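 Single-concentration kinase panel scoring: each value is the percentage of enzyme activity remaining relative to a DMSO-only control. An activity statistically indistinct from DMSO control was scored "no hit".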

[6] = biological target: Interleukin-1 receptor-associated kinase 3 (Homo sapiens) (UniProt Q9Y616); assay: Inhibition of IRAK3 at 3 uM
[7] = biological target: Leukocyte tyrosine kinase receptor (Homo sapiens) (UniProt P29376); assay: Inhibition of LTK at 3 uM
[8] = biological target: Tyrosine-protein kinase Lyn (Homo sapiens) (UniProt P07948); assay: Inhibition of LYN at 3 uM
[9] = biological target: Mitogen-activated protein kinase kinase kinase kinase 1 (Homo sapiens) (UniProt Q92918); assay: Inhibition of MAP4K1 at 3 uM
[10] = biological target: MAP kinase-activated protein kinase 5 (Homo sapiens) (UniProt Q8IW41); assay: Inhibition of MAPKAPK5 at 3 uM
[11] = biological target: Macrophage-stimulating protein receptor (Homo sapiens) (UniProt Q04912); assay: Inhibition of MST1R at 3 uM
[12] = biological target: Serine/threonine-protein kinase Nek9 (Homo sapiens) (UniProt Q8TD19); assay: Inhibition of NEK9 at 3 uM
[13] = biological target: Mitogen-activated protein kinase 14 (Homo sapiens) (UniProt Q16539); assay: Inhibition of p38-alpha at 3 uM
[14] = biological target: Mitogen-activated protein kinase 11 (Homo sapiens) (UniProt Q15759); assay: Inhibition of p38-beta at 3 uM
[15] = biological target: Serine/threonine-protein kinase PAK 1 (Homo sapiens) (UniProt Q13153); assay: Inhibition of PAK1 at 3 uM
[16] = biological target: Cyclin-dependent kinase 18 (Homo sapiens) (UniProt Q07002); assay: Inhibition of PCTK3 at 3 uM
[17] = biological target: Serine/threonine-protein kinase PLK3 (Homo sapiens) (UniProt Q9H4B4); assay: Inhibition of PLK3 at 3 uM
[18] = biological target: Protein-tyrosine kinase 6 (Homo sapiens) (UniProt Q13882); assay: Inhibition of PTK6 at 3 uM
[19] = test system: Proto-oncogene tyrosine-protein kinase receptor Ret (Homo sapiens), P07949 [V804M]; assay: Inhibition of RET V804M mutant at 3 uM
[20] = biological target: Receptor-interacting serine/threonine-protein kinase 1 (Homo sapiens) (UniProt Q13546); assay: Inhibition of RIPK1 at 3 uM
[21] = biological target: Cyclin-dependent kinase 15 (Homo sapiens) (UniProt Q96Q40); assay: Inhibition of PFTAIRE2 at 3 uM
[22] = biological target: Phosphatidylinositol 4,5-bisphosphate 3-kinase catalytic subunit beta isoform (Homo sapiens) (UniProt P42338); assay: Inhibition of PIK3CB at 3 uM
[23] = biological target: Wee1-like protein kinase (Homo sapiens) (UniProt P30291); assay: Inhibition of WEE1 at 3 uM
[24] = biological target: Beta-1 adrenergic receptor (Homo sapiens) (UniProt P08588); assay: Inhibition of human adrenergic beta-1 receptor at 3 uM
Outline: (§1)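 Counter-screen binding/enzyme panel at single 3 μM, n=2; results as percent inhibition. Species per target as listed (rat NMDA, GABAA sites; human receptors, transporters; rabbit ACE).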

[25] = biological target: Type-2 angiotensin II receptor (Homo sapiens) (UniProt P50052); assay: Inhibition of human AT2 receptor at 3 uM; outline: as §1
[26] = biological target: Pro-epidermal growth factor (Homo sapiens) (UniProt P01133); assay: Inhibition of human EGF at 3 uM; outline: as §1
[27] = biological target: Gamma-aminobutyric acid receptor subunit alpha-1 (Rattus norvegicus) (UniProt P62813); assay: Displacement of muscimol from rat GABAA1 receptor at 3 uM; outline: as §1
[28] = biological target: Muscarinic acetylcholine receptor M2 (Homo sapiens) (UniProt P08172); assay: Inhibition of human muscarinic M2 receptor at 3 uM; outline: as §1
[29] = biological target: Cyclin-dependent kinase 11B (Homo sapiens) (UniProt P21127); assay: Inhibition of CDC2L1 at 3 uM
[30] = test system: Tyrosine-protein kinase ABL1 (Homo sapiens), P00519 [Y253F]; assay: Inhibition of ABL1 Y253F mutant at 3 uM
[31] = biological target: Tyrosine-protein kinase ABL2 (Homo sapiens) (UniProt P42684); assay: Inhibition of ABL2 at 3 uM
[32] = biological target: RAC-gamma serine/threonine-protein kinase (Homo sapiens) (UniProt Q9Y243); assay: Inhibition of AKT3 at 3 uM
[33] = biological target: 5'-AMP-activated protein kinase catalytic subunit alpha-1 (Homo sapiens) (UniProt Q13131); assay: Inhibition of AMPKalpha1 at 3 uM
[34] = biological target: Aurora kinase B (Homo sapiens) (UniProt Q96GD4); assay: Inhibition of AURKB at 3 uM
[35] = biological target: Tyrosine-protein kinase receptor UFO (Homo sapiens) (UniProt P30530); assay: Inhibition of AXL at 3 uM
[36] = biological target: Tyrosine-protein kinase Blk (Homo sapiens) (UniProt P51451); assay: Inhibition of BLK at 3 uM
[37] = biological target: Casein kinase I isoform alpha-like (Homo sapiens) (UniProt Q8N752); assay: Inhibition of CSNK1A1L at 3 uM
[38] = biological target: Casein kinase II subunit alpha (Homo sapiens) (UniProt P68400); assay: Inhibition of CSNK2A1 at 3 uM
[39] = biological target: Death-associated protein kinase 2 (Homo sapiens) (UniProt Q9UIK4); assay: Inhibition of DAPK2 at 3 uM
[40] = biological target: Serine/threonine-protein kinase MRCK gamma (Homo sapiens) (UniProt Q6DT37); assay: Inhibition of DMPK2 at 3 uM
[41] = biological target: Dual specificity tyrosine-phosphorylation-regulated kinase 1B (Homo sapiens) (UniProt Q9Y463); assay: Inhibition of DYRK1B at 3 uM
[42] = biological target: Calcium/calmodulin-dependent protein kinase type 1 (Homo sapiens) (UniProt Q14012); assay: Inhibition of CAMK1 at 3 uM
[43] = test system: Epidermal growth factor receptor (Homo sapiens), P00533 [G719S]; assay: Inhibition of EGFR G719S mutant at 3 uM; format: protein assay
Oryctolagus cuniculus = species on record: Oryctolagus cuniculus; details: 3 uM
Rattus norvegicus = species on record: Rattus norvegicus; details: 3 uM
in vivo = details: Sprague-Dawley, rat, plasma, iv, 1 mg/kg

Sequence of Cyclin-dependent kinase 11B (Homo sapiens) (P21127 whole entry): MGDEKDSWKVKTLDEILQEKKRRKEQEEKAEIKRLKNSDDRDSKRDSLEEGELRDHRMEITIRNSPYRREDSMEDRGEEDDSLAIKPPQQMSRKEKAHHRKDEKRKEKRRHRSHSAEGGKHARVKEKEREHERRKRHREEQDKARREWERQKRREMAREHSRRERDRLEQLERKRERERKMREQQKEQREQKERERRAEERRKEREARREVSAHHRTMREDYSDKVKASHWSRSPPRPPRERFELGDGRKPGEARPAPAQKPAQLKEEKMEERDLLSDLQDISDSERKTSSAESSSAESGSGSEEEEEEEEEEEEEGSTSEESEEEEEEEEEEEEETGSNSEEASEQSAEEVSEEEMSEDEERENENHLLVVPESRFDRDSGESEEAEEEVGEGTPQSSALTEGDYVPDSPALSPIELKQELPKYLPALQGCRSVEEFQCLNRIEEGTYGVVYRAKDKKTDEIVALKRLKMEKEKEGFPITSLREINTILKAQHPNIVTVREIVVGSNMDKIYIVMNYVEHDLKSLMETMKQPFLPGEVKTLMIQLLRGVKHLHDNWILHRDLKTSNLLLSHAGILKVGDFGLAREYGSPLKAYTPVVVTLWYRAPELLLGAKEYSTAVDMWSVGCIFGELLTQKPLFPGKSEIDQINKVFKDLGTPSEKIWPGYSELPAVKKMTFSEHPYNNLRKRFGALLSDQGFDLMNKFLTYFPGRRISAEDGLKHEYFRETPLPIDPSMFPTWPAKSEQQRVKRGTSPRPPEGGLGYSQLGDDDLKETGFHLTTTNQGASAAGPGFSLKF
Sequence of Protein-tyrosine kinase 6 (Homo sapiens) (Q13882 whole entry, looked up): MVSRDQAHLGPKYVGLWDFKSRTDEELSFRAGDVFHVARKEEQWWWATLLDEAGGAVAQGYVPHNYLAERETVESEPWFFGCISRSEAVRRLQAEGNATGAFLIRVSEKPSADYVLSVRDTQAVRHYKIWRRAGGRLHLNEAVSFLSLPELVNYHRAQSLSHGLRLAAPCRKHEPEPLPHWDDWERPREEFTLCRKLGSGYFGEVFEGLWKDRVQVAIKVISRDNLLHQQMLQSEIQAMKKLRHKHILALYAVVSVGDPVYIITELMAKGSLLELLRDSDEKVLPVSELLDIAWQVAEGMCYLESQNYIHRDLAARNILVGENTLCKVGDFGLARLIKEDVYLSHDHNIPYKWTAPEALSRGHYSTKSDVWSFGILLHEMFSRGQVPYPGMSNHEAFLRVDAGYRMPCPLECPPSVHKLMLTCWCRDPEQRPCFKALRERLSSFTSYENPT
Sequence of Macrophage-stimulating protein receptor (Homo sapiens) (Q04912 25-304 limits assumed): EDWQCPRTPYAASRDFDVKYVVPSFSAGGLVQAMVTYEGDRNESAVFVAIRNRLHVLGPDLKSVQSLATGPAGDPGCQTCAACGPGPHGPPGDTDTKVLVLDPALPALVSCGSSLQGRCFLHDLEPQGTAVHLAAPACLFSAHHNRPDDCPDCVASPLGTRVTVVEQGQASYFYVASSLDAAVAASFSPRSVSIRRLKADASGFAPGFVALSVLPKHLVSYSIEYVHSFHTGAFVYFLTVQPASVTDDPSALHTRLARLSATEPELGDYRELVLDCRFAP
Sequence of Macrophage-stimulating protein receptor (Homo sapiens) (Q04912 310-1400 limits assumed): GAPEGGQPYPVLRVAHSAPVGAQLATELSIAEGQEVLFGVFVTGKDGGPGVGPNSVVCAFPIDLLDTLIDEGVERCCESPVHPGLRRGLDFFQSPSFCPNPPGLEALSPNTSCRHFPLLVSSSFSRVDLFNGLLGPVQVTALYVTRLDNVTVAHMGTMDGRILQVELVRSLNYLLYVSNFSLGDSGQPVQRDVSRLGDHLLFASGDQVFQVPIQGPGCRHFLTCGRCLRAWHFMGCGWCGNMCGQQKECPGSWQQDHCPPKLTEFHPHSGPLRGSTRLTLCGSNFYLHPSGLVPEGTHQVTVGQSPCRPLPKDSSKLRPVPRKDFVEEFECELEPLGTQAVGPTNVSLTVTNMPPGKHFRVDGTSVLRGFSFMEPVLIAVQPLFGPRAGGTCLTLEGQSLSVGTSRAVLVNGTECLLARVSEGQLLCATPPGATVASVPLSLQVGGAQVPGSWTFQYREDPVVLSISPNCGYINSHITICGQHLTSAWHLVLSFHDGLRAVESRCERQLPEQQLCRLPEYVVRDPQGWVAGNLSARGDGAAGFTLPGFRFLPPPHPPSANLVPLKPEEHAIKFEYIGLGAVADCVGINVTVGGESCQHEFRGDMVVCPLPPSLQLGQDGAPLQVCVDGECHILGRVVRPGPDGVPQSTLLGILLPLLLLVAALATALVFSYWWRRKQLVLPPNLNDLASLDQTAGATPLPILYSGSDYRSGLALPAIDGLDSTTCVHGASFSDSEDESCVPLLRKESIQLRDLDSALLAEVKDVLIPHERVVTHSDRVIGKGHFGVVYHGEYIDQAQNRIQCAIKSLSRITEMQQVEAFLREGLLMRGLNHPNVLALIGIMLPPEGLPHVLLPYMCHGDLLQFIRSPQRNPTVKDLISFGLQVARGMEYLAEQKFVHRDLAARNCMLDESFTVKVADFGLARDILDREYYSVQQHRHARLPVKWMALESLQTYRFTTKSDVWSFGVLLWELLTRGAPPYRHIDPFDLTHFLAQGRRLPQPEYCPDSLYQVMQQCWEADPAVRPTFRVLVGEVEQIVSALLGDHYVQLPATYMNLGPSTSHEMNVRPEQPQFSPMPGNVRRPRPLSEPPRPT
Sequence of Type-2 angiotensin II receptor (Homo sapiens) (P50052 whole entry): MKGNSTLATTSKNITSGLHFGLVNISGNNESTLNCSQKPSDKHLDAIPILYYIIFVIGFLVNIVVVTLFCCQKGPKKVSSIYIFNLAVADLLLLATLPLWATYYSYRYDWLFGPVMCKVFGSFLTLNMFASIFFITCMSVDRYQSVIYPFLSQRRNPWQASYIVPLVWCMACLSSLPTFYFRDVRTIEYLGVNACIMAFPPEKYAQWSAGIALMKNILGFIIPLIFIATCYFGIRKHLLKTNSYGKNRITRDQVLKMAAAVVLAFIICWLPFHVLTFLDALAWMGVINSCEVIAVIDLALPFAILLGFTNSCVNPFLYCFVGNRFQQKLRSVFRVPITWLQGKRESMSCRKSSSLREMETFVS
Sequence of Wee1-like protein kinase (Homo sapiens) (P30291 whole entry, looked up): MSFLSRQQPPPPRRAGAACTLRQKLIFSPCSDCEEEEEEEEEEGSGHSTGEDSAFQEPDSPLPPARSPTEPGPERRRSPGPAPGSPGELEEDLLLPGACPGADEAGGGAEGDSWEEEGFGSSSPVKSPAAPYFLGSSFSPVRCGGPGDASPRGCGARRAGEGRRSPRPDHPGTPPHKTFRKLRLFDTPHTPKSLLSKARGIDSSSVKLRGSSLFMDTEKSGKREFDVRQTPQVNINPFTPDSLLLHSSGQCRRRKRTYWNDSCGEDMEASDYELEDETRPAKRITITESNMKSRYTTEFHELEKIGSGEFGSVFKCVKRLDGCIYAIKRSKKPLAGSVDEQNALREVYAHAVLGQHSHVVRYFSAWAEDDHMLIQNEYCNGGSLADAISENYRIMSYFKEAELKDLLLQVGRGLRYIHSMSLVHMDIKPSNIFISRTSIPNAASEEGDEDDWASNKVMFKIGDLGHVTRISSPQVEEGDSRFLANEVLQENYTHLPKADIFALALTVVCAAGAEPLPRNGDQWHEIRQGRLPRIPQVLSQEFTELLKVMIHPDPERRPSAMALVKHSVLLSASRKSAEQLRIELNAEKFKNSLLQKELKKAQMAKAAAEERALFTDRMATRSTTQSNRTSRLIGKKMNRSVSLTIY
Sequence of Mitogen-activated protein kinase 11 (Homo sapiens) (Q15759 whole entry): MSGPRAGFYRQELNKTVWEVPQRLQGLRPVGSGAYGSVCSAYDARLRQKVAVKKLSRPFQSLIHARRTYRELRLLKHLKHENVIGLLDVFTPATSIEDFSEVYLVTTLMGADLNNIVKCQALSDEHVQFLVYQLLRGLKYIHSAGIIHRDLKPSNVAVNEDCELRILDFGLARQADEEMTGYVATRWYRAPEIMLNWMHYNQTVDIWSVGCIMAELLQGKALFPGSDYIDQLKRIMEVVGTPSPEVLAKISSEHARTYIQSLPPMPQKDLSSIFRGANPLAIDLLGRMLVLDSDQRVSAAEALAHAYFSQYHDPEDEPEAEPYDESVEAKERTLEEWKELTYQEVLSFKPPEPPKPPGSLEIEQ
Sequence of 5'-AMP-activated protein kinase catalytic subunit alpha-1 (Homo sapiens) (Q13131 whole entry, looked up): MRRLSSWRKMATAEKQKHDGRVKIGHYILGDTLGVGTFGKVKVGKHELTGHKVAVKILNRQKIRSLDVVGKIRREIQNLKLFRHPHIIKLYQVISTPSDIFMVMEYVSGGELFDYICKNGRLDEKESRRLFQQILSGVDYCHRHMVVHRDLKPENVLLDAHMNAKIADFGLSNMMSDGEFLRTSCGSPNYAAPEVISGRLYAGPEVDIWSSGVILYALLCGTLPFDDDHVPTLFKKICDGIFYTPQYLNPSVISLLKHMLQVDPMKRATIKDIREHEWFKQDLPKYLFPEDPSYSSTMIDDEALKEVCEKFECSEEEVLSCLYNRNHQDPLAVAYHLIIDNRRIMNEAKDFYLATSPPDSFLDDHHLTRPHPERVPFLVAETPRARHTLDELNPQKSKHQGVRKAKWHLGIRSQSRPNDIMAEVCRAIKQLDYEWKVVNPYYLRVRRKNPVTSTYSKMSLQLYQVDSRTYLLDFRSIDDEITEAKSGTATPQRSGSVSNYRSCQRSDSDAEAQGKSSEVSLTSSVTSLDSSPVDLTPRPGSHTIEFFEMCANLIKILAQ
Sequence of Cyclin-dependent kinase 18 (Homo sapiens) (Q07002 whole entry): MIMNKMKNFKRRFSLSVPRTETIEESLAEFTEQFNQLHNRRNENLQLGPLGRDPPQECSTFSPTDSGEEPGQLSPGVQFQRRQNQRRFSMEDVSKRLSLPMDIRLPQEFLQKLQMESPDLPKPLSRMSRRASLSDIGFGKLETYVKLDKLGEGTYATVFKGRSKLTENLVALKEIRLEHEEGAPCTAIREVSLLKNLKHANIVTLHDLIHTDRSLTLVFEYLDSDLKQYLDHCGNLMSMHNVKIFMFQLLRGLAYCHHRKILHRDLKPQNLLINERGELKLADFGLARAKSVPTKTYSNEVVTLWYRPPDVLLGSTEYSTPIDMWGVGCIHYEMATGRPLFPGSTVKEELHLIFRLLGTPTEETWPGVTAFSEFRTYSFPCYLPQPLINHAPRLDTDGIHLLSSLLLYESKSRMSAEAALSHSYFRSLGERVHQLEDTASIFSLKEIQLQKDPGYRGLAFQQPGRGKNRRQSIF

`CN(C)CCOc1cc(-c2cn[nH]c2)ccc1NC(=O)C1COc2ccccc2O1` (stereo unspecified) [SR-3677] showed an inhibition [1] of less than 10%, an inhibition [2] of less than 10% and an inhibition [3] of less than 10%. It also gave an inhibition [4] of less than 10%, an inhibition [5] of less than 10% and an inhibition [6] of less than 10%. For the same compound, the inhibition [7] was less than 10%, the inhibition [8] was less than 10% and the inhibition [9] was less than 10%. For the same compound, the inhibition [10] was less than 10%, the inhibition [11] was less than 10% and the inhibition [12] was less than 10%. For the same compound, the inhibition [13] was less than 10%, the inhibition [14] was less than 10% and the inhibition [15] was less than 10%. For the same compound, the inhibition [16] was less than 10%, the inhibition [17] was less than 10% and the inhibition [18] was less than 10%. The inhibition [19] was less than 10%, the inhibition [20] was less than 10% and the inhibition [21] was less than 10%. It also gave an inhibition [22] of less than 10%, an inhibition [23] of less than 10% and an inhibition [24] of 43%. The inhibition [25] was -1%, the inhibition [26] was -1% and the inhibition [27] was 5%. For the same compound, the inhibition [28] was 4%, the inhibition [29] was less than 10% and the inhibition [30] was less than 10%. The inhibition [31] was less than 10%, the inhibition [32] was 77% and the inhibition [33] was less than 10%. The inhibition [34] was less than 10%, the inhibition [35] was less than 10% and the inhibition [36] was less than 10%. For the same compound, the inhibition [37] was less than 10%, the inhibition [38] was less than 10% and the inhibition [39] was less than 10%. For the same compound, the inhibition [40] was less than 10%, the inhibition [41] was less than 10% and the inhibition [42] was less than 10%. The inhibition [43] was less than 10%, the inhibition (Oryctolagus cuniculus) was 4% and the inhibition (Rattus norvegicus) was 22%. It also gave an AUC (in vivo) of 0.7 µM·h.
